Calpain2 inh: inhibitors of pig calpain II; purified calpain II, fluorogenic peptide substrate, 30 min; inhibition, % at 16 µM; 220,000 tested, 0.37% active; AID 1236;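 active = inhibition above about 50%, limit read from the data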
Rad51 HR inh: blocks human Rad51 in homologous recombination. hRad51 DNA strand exchange, fluorescence dequenching. inhibition, % at 10 µM. 200,000 tested, 0.085% active. AID 1385;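 active = inhibition above 40% at the single screening dose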
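Test system: preformed human Rad51 ssDNA filaments; also added: Donor/quencher-labelled 47-bp dsDNA substrate; doses: 10 µM final, single point; times: 37 °C 15-min filament assembly, 30-min compound preincubation, 15-min exchange; detection: FRET fluorescence dequenching, excitation 485 nm, emission 520 nm; read-out basis: Fluorescence-based percent inhibition, control- and blank-normalised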
Lmaj promast: Leishmania major promastigote growth inhibition. Leishmania major promastigotes, resazurin fluorescence viability. inhibition, % at 10 µM. 200,000 tested, 9% active; in the data active = inhibition above about 50%;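 also: promastigotes grown with compound for 44 hours at 28 °C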
PMI activator: phosphomannose isomerase (human) activation | P34949 | purified human PMI, coupled resazurin fluorescence, 20 min; active compounds read high; 1 = vehicle control, 0 substrate-free wells | activation factor at 20 µM | 190,000 tested, 0.005% active | AID 1214;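 active = activation factor of 2 or more at 20 µM, relative to plate controls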
Target sequence (P34949 whole entry, looked up): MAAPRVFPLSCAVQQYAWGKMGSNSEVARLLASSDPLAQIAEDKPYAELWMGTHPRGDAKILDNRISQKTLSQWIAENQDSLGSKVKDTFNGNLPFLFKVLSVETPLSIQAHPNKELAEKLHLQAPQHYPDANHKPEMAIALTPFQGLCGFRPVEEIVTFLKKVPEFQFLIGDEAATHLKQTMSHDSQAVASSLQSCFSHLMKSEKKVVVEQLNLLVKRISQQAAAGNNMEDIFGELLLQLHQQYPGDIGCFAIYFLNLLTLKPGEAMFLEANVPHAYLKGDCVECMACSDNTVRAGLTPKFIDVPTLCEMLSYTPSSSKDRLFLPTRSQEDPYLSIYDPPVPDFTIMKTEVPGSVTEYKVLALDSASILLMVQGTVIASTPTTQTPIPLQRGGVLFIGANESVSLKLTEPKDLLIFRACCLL
PMI act hi M6P: PMI (human) activation, high substrate. P34949. coupled PMI enzyme assay, resazurin fluorescence, 20 min; active compounds read high; 1 = untreated enzyme, 0 = substrate-free blank. activation factor at 20 µM. 190,000 tested, 0.34% active. AID 1216;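 active = activation factor of 2 or more at 20 µM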
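Material: human phosphomannose isomerase with PGI, G6PDH, diaphorase coupling enzymes / Reagent: Man-6-P substrate 1.0 mM / Dosing: single compound dose of 20 µM, 1% DMSO final / Incubation: enzyme reaction with compound 20 min at room temperature / Signal: resorufin fluorescence (Ex 544/Em 590 nm) from resazurin via diaphorase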
WT yeast gro inh: growth inhibition of WT yeast, mitochondrial fusion screen. mitochondrial fusion phenotypic screen, WT strain. inhibition, % at 10 µM. 190,000 tested, 2.1% active. AID 1362; in the data active = inhibition above about 58%; tested in S. cerevisiae
A number is an active result; - = inactive; . = no result shown. In the library only some 9.8% were active in any assay of this set; here they are far more common.

SMILES | Calpain2 inh | Rad51 HR inh | Lmaj promast | PMI activator | PMI act hi M6P | WT yeast gro inh
CC(C)(C)n1nnnc1C(c1ccncc1)N1CCN(C2CCCCC2)CC1 (stereo not drawn) | - | - | - | - | - | -
CC(C)CCNC(=O)C1CC2Cn3c(nc4cc(Cl)c(Cl)cc43)C2N1C (stereo not drawn) | . | - | . | . | . | .
COc1ccc(-c2csc(C3=C(O)CN(Cc4ccc(Cl)cc4)C3=N)n2)cc1OC | - | - | 57.6 | - | - | -
CCOc1cc(/C=C(\C#N)c2[nH]nc(N)c2C#N)ccc1O | - | - | 67 | - | - | -
Cc1ccc2cc(CN(CCN3CCCC3)C(=O)Nc3ccc(F)cc3)c(=O)[nH]c2c1C | - | - | 72.8 | - | - | -
Nc1c(C(=O)N/N=C/c2ccc([N+](=O)[O-])cc2)sc2nnc(-c3ccccc3)c(-c3ccccc3)c12 | - | - | . | . | . | .
CC1=C(C(=O)OCC2CCCO2)C(c2ccc(C)o2)C2=C(CC(c3ccc(N(C)C)cc3)CC2=O)N1 (stereo not drawn) | 99 | - | 85 | - | - | -
O=C(/C=C/c1ccc2c(c1)OCCO2)c1ccccc1 | - | . | . | . | . | .
CC(C)c1ccc(NC(=O)c2ccc(NS(C)(=O)=O)cc2)cc1 | - | - | - | - | - | -
CC(=O)N1CCC(=NNc2ccc(S(=O)(=O)N3CCOCC3)cc2[N+](=O)[O-])CC1 | - | - | - | - | - | -
Cc1ccc(NC(=O)c2ccc(F)cc2F)cc1NS(C)(=O)=O | - | - | . | . | . | .
COc1cccc2cc(-c3nc4ccccc4o3)c(=O)oc12 | - | - | 58 | - | - | -
CCc1c(C)nc(SCC(=O)N2CCCCC2CC)[nH]c1=O (stereo not drawn) | - | - | . | . | . | .
CC(=O)NC(CC(=O)NC12CC3CC(CC(C3)C1)C2)c1ccccc1 (stereo not drawn) | - | - | 63 | - | - | -
CS(=O)(=O)N1CCN(C2C3CC4CC(C3)CC2C4)CC1 (stereo not drawn) | - | . | 80 | . | . | -
Cn1c(C(=O)N2CCc3ccccc3C2)cc2oc3ccccc3c21 | - | - | - | - | - | 66
COC(=O)C1CCN(C(=O)Nc2ccccc2)CC1 | - | - | - | - | - | -
COc1ccc(C(=O)C[n+]2ccc3c(c2)nc(-c2ccc(OC)cc2OC)n3C)cc1 | - | - | 87.4 | - | - | -
O=C(c1cc2sccc2n1Cc1ccccc1)N1CCCc2ccccc21 | - | - | 63 | - | - | -
CC(C)(C)n1nnnc1C(c1cccnc1)N1CCN(C2CCCCC2)CC1 (stereo not drawn) | - | - | - | - | - | -
CCC(Sc1nc2ccccc2o1)C(=O)O (stereo not drawn) | - | . | - | - | - | -
CCOC(=O)C1CCN(CC(O)COCc2ccc3c(c2)OCO3)CC1 (stereo not drawn) | - | - | 86 | - | - | -
COC(=O)c1ccc(COC(=O)C(CCS(C)(=O)=O)N2C(=O)c3ccccc3C2=O)cc1 (stereo not drawn) | - | - | - | - | - | -
CCC(=Nc1ccccc1OC)C1=C(O)CC(c2ccccc2)CC1=O (stereo not drawn) | - | . | 53 | - | - | -
N#CC1=C(N)OC2=C(CC/C2=C\c2ccccc2Cl)C1c1ccccc1Cl (stereo not drawn) | - | - | 73 | - | - | -
SMILES | Calpain2 inh | Rad51 HR inh | Lmaj promast | PMI activator | PMI act hi M6P | WT yeast gro inh
O=C(NN1C(=O)C2CC=C(Cl)CC2C1=O)c1ccncc1 (stereo not drawn) | - | - | - | - | - | -
Brc1cc(Cc2nnc(-c3ccccc3)o2)c(Br)s1 | - | - | . | . | . | .
COC(=O)C1=CN(C(C)C)C=C(C(=O)OC)C1c1cc2c(cc1Br)OCO2 | - | - | 100 | - | - | -
COC(=O)c1ccc(NC(=O)CN2C(=O)CNC2=O)cc1 | - | - | 91 | - | - | -
C=CCNCCOCCOc1ccccc1-c1ccccc1 | - | - | 95 | - | - | -
Oc1ccccc1Nc1nc(NCc2ccccc2)c2ccccc2n1 | - | - | 100 | - | - | 86
Cc1nc(=O)c(-c2ccccc2)c(C)n1CCCCCC(=O)O | - | - | - | - | - | 83
O=C(Nc1ccc(Cc2ccncc2)cc1)C1CCC(N2C(=O)C3CC=CCC3C2=O)CC1 (stereo not drawn) | - | - | - | - | - | -
O=C(CN(Cc1ccccc1)S(=O)(=O)c1cccc(C(F)(F)F)c1)NC1CCCCC1 | - | - | - | - | - | -
Cn1cnc(NCc2ccccc2)c1[N+](=O)[O-] | - | - | . | . | . | .
COc1ccc(C2=NN(C(=O)CSc3ncccn3)C(c3cccc(OC)c3OC)C2)cc1 (stereo not drawn) | - | - | 79 | - | - | -
N/C(=N\OC(=O)c1cc(-c2ccccc2)nc2ccccc12)c1ccccn1 | - | - | - | - | - | 66.2
N#Cc1ccc(C(=O)Nc2nnc(-c3ccco3)o2)cc1 | - | - | - | - | - | -
Cc1ccc(-c2nc3cc(NC(=O)C(C)C)ccc3o2)cc1 | - | - | - | - | - | -
O=C(C1=C(O)C(=O)N(c2ncccn2)C1c1ccc(F)cc1)c1ccco1 (stereo not drawn) | - | . | . | . | . | .
COc1ccccc1/C=C/C1(C(=O)NC2CCCC2)CC(=O)N1c1ccc(F)cc1 (stereo not drawn) | - | - | 85 | - | - | -
COc1cccc2sc(NC(=O)c3ccc(S(=O)(=O)N4CCOCC4)cc3)nc12 | - | - | 51.5 | - | - | -
C=C(C)COc1ccc(-c2[nH]ncc2Oc2ccc(OC)cc2)c(O)c1 | - | . | . | . | . | .
CC(C)(C)CC(C)(C)NC(=S)NC1CCN(Cc2ccccc2)CC1 | - | - | 89 | - | - | -
CN(c1ccccc1)S(=O)(=O)c1ccc(NC(=O)c2ccccc2)cc1 | - | - | - | - | - | -
CN(C)S(=O)(=O)c1ccc(N2CCCC2)c(C(=O)Nc2nc(-c3cc(F)ccc3F)cs2)c1 | - | - | 84 | - | - | -
Cc1ccc(NC(=O)C2CC(=O)N(CCc3ccccc3)C2)c(C)c1 (stereo not drawn) | - | - | - | - | - | -
N#CC1=C(N)OC2=C(CC/C2=C\c2ccccc2)C1c1ccccc1 (stereo not drawn) | - | . | 101 | - | - | -
COc1cc(/C=C(\C#N)C(=O)c2c[nH]c3ccccc23)cc(OC)c1O | - | - | - | - | - | -
CCOC(=O)C1=C(c2cccc(Oc3ccccc3)c2)NC(=S)NC1C (stereo not drawn) | - | - | - | - | - | 64.2
COCCNC(=O)/C(C#N)=C/c1c(N2CC(C)OC(C)C2)nc2ccccn2c1=O (stereo not drawn) | - | - | - | - | - | -
COc1ccccc1NC(=O)COC(=O)c1ccc([N+](=O)[O-])s1 | - | - | - | - | - | 95
COc1ccc(S(=O)(=O)N2CCN(Cc3cccc(Cl)c3)CC2)cc1 | - | - | - | - | - | -
CCOC(=O)NNC(=O)C1CCC(C)CC1 (stereo not drawn) | - | - | - | - | - | -

Compound activity deposited in PubChem by several laboratories.
